Calls of active or inactive are those of the source. The rule behind the calls is not given here.
Key:
[1] = target: T1, Nuclear factor erythroid 2-related factor 2 (Homo sapiens) (UniProt Q16236); assay: Activation of NRF2 transcription in human HepG2C8 cells at 10 uM after 6 hrs by luciferase reporter gene assay relative to control; format: cell-based
T1 sequence (whole entry): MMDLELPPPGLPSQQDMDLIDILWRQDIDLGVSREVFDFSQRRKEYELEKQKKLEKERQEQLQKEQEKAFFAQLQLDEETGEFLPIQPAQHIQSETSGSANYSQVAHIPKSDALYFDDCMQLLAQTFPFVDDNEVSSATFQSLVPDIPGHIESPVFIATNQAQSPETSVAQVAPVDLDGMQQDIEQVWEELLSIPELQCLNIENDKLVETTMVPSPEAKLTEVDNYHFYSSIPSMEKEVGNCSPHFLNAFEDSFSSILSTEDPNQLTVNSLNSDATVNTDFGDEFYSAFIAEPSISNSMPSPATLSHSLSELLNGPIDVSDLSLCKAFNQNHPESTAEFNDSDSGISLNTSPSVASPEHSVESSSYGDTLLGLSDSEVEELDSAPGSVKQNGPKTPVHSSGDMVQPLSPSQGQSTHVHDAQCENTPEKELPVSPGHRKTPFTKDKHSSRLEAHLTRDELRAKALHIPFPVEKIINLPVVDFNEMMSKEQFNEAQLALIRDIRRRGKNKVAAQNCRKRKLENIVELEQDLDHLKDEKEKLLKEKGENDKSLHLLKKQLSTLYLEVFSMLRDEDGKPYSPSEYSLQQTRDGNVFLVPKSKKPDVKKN
In short: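 Luciferase reporter in HepG2C8 cells, which are HepG2 stably transfected with an Nrf2 luciferase reporter and grown in MEM. Screened at 10 μM, with dose-response over 2.5−40 μM. Activity expressed as fold of control. tBHQ positive control.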

[2] = target: T2, Tyrosine-protein phosphatase non-receptor type 1 (Homo sapiens) (UniProt P18031); assay: Inhibition of recombinant human PTP1B assessed as hydrolysis of p-nitrophenyl phosphate at 25 uM after 30 mins relative to control
T2 sequence (whole entry): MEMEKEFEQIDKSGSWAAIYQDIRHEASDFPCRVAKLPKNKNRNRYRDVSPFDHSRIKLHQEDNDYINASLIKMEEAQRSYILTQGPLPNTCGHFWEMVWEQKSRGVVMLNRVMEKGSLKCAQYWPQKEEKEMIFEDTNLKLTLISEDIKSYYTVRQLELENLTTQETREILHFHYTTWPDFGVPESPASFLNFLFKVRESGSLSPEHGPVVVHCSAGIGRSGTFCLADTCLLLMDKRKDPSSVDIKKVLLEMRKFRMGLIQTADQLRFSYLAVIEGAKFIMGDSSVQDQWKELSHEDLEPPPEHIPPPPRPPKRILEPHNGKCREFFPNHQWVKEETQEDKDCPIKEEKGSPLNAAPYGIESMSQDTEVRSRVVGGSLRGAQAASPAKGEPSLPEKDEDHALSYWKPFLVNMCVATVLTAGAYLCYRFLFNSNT

[3] = system: Influenza A virus; assay: Antiviral activity against Influenza A virus A/WSN/33(H1N1) infected in MDCK cells at 100 uM preincubated with virus for 15 mins followed by cells addition measured at 36 hrs post infection; format: functional, A/WSN/1933(H1N1)
In short: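 MDCK canine kidney cells grown in DMEM and infected with influenza A/WSN/33 (H1N1). Compounds screened at 100 μM. Oseltamivir phosphate served as the positive control.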

[4] = system: SW480; assay: Cytotoxicity against human SW480 cells assessed as reduction in cell viability after 24 hrs by MTS assay; format: functional, cell-based; conditions: SW480, 24 h
In short: (§1)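 Cells seeded at 5 × 10^3/well and cultured overnight, then exposed to compounds for 24 h. Viability read by MTS. Media: SW480 in RPMI1640, A549 in DMEM, MCF7 in MEM. […] Irinotecan positive control.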

[5] = system: HepG2; assay: Cytotoxicity against human HepG2 cells assessed as reduction in cell viability after 24 hrs by MTS assay; format: functional, cell-based; conditions: HepG2, 24 h; in short: as §1
[6] = system: A549; assay: Cytotoxicity against human A549 cells assessed as reduction in cell viability after 24 hrs by MTS assay; format: functional, cell-based; conditions: A549, 24 h; in short: as §1
[7] = system: MCF7; assay: Cytotoxicity against human MCF7 cells assessed as reduction in cell viability after 24 hrs by MTS assay; format: functional, cell-based; conditions: MCF7, 24 h; in short: as §1
[8] = system: Influenza A virus; assay: Antiviral activity against Influenza A virus A/WSN/33(H1N1) infected in dog MDCK cells preincubated with virus for 15 mins followed by cells addition measured at 36 hrs post infection; format: functional, organism-based; conditions: A/WSN/1933(H1N1)
[9] = target: T3, Tyrosinase (Homo sapiens) (UniProt P14679); assay: Inhibition of tyrosinase (unknown origin) using L-tyrosine as substrate assessed as oxidation of L-tyrosine at 20 uM after 15 mins
T3 sequence (whole entry): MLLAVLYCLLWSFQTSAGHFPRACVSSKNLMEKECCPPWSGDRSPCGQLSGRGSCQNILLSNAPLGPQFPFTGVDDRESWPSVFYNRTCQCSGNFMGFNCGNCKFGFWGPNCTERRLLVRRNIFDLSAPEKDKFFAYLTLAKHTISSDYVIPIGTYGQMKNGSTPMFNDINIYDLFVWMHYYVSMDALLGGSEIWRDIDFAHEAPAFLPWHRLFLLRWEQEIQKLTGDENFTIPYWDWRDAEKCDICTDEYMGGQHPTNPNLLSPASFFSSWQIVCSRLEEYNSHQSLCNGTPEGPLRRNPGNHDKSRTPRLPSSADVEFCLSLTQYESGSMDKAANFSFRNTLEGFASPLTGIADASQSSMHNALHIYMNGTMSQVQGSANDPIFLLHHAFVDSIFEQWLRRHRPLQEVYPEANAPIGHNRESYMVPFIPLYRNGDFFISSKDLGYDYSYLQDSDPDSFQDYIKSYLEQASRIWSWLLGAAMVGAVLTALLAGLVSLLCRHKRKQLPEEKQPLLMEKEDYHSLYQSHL
In short: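 Tyrosinase at 333 U/mL (stock) in 45 mM sodium phosphate, pH 6.6, with 2 mM L-tyrosine (stock). Incubated 37 °C for 15 min; oxidation read at 492 nm. Screened at 20 μM; dose-response for IC50. Glyasperin C positive control.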

COc1cc2c(c3oc(=O)c(-c4ccc(O)cc4O)cc13)C(C)(C)C(C)O2 (centres undefined)
fold change (FC) [1]: 0.88

COc1cc2c(c3oc(=O)c4c5ccc(O)cc5oc4c13)C(C)(C)C(C)O2 (centres undefined)
fold change (FC) [1]: 0.88

COc1c(CC=C(C)C)c(O)cc2oc(=O)c(-c3ccc(O)cc3O)cc12
fold change (FC) [1]: 1.72

CC(C)=CCc1c(O)cc2oc(-c3ccc(O)cc3)c(O)c(=O)c2c1O
inhibition [2]: 51%

C[C@@H]1O[C@@H](c2c(O)c([C@@H]3O[C@H](COC(=O)CC(C)(O)CC(=O)O)[C@@H](O)[C@H](O)[C@H]3O)c3oc(-c4ccc(O)cc4)cc(=O)c3c2O)[C@H](O)[C@H](O)[C@H]1O (some centres undefined)
fold change (FC) [1]: 1.5

CC(C)=CCc1cc(-c2oc3cc(O)cc(O)c3c(=O)c2O)ccc1O
inhibition [2]: 98%

COc1cc2c(c3oc(=O)c(-c4ccc(O)cc4O)cc13)C(C)(C)C(CO)O2 (centres undefined)
fold change (FC) [1]: 0.88

COc1cc2c(c3oc(-c4ccc(O)cc4O)cc13)C(C)(C)C(C)O2 (centres undefined)
inhibition [2]: > 90%

CC(C)=CCc1cc2c(=O)cc(-c3ccc(O)cc3)oc2cc1O
inhibition [2]: Active

CC(C)=CCc1c(O)c(CC=C(C)C)c2occ(-c3ccc(O)cc3)c(=O)c2c1O
inhibition [2]: > 95%
Activity [3]: >30%

CC1(C)[C@@H](O)CC[C@]2(C)[C@H]3C(=O)C=C4[C@H]5C[C@@](C)(C(=O)O)CC[C@]5(C)CC[C@@]4(C)[C@]3(C)CC[C@@H]12
inhibition [2]: 81%
Activity [3]: 58%

CC(C)=CCc1cc(-c2oc3cc(O)cc(O)c3c(=O)c2O)cc(O)c1O
inhibition [2]: Active

C=CC(C)(C)c1c(O)cc(OC)c2cc(-c3ccc(O)cc3O)c(=O)oc12
fold change (FC) [1]: 0.88

CC(C)=CCc1c(O)cc2occ(-c3ccc(O)c(O)c3)c(=O)c2c1O
IC50 [4]: 12 µM
IC50 [5]: 6 µM
IC50 [6]: 20.3 µM
IC50 [7]: 7 µM

CC1(C)[C@@H](O[C@@H]2O[C@H](C(=O)O)[C@@H](O)[C@H](O[C@@H]3O[C@H](C(=O)O)[C@@H](O)[C@H](O)[C@H]3O)[C@H]2O)CC[C@]2(C)[C@H]3C(=O)C=C4[C@H]5C[C@@](C)(C(=O)O)CC[C@]5(C)CC[C@@]4(C)[C@]3(C)CC[C@@H]12
Activity [3]: 47%
IC50 [8]: 39.6 µM

CC1(C)[C@@H](O[C@H]2O[C@H](C(=O)O)[C@@H](O)[C@H](O)[C@H]2O[C@@H]2O[C@H](C(=O)O)[C@@H](O)[C@H](O)[C@H]2O)CC[C@]2(C)[C@H]3C(=O)C=C4[C@@H]5C[C@@](C)(C(=O)O)CC[C@]5(C)CC[C@@]4(C)[C@]3(C)CC[C@@H]12 [GLYCYRRHIZIN]
Activity [3]: 47%
IC50 [8]: 39.6 µM

COc1c2c(cc3oc(=O)c(-c4ccc(O)cc4O)cc13)OC(C)(C)CC2
fold change (FC) [1]: 3.49

COc1cc2oc(=O)c(-c3ccc(O)cc3O)cc2c(OC)c1CC=C(C)C
fold change (FC) [1]: 0.88

CC1(C)[C@@H](O[C@@H]2O[C@H](C(=O)O)[C@@H](O)[C@H](O)[C@H]2O[C@@H]2O[C@H](C(=O)O)[C@@H](O)[C@H](O)[C@H]2O)CC[C@]2(C)[C@H]3C(=O)C=C4[C@H]5C[C@](C)(C(=O)O)CC[C@]5(C)CC[C@@]4(C)[C@]3(C)CC[C@@H]12
Activity [3]: 47%
IC50 [8]: 39.6 µM

CC1(C)[C@H]2CC[C@@]3(C)[C@@H](C(=O)C=C4[C@@H]5C[C@]6(C)C[C@@H](COC6=O)[C@@]5(C)CC[C@@]43C)[C@]2(C)CC[C@H]1O[C@H]1O[C@@H](C(=O)O)[C@H](O)[C@@H](O)[C@@H]1O[C@@H]1O[C@H](C(=O)O)[C@H](O)[C@H](O)[C@H]1O
Activity [3]: 47%
IC50 [8]: 39.6 µM

COc1c2c(cc3oc(=O)c4c5ccc(O)cc5oc4c13)OC(C)(C)CC2
fold change (FC) [1]: 3.32

CC(C)=CCc1c(O)ccc(-c2coc3c(CC=C(C)C)c(O)cc(O)c3c2=O)c1O
inhibition [2]: > 95%
Activity [3]: >30%

CC(=O)O[C@H]1C[C@@](C)(C(=O)O)C[C@H]2C3=CC(=O)[C@H]4[C@]5(C)CC[C@@H](O[C@@H]6O[C@H](C(=O)O)[C@@H](O)[C@H](O)[C@H]6O[C@H]6O[C@@H](C(=O)O)[C@H](O)[C@@H](O)[C@@H]6O[C@H]6O[C@H](C)[C@@H](O)[C@H](O)[C@@H]6O)C(C)(C)[C@H]5CC[C@]4(C)[C@@]3(C)CC[C@]12C
Activity [3]: 47%
IC50 [8]: 39.6 µM

CC(=O)O[C@@H]1C[C@](C)(C=O)C[C@@H]2C3=CC(=O)[C@@H]4[C@@]5(C)CC[C@H](O[C@@H]6O[C@H](C(=O)O)[C@@H](O)[C@H](O)[C@H]6O[C@@H]6O[C@H](C(=O)O)[C@@H](O)[C@H](O)[C@H]6O)C(C)(C)[C@@H]5CC[C@@]4(C)[C@]3(C)CC[C@]21C
Activity [3]: 47%
IC50 [8]: 39.6 µM

O=C1C[C@@H](c2ccc(O)cc2)Oc2cc(O)ccc21
inhibition [2]: inactive

O=C(/C=C/c1ccc(O)cc1)c1ccc(O)cc1O
inhibition [9]: Active
fold change (FC) [1]: 5.88

COc1cc(/C=C/C(=O)c2ccc(O)cc2O)ccc1O
inhibition [9]: Active

C[C@H]1O[C@H](O[C@H]2CC(C)(C)C[C@@H]3C4=CC(=O)[C@H]5[C@]6(C)CC[C@@H](O[C@@H]7O[C@H](C(=O)O)[C@@H](O)[C@H](O)[C@H]7O[C@@H]7O[C@H](C(=O)O)[C@@H](O)[C@H](O)[C@H]7O)C(C)(C)[C@H]6CC[C@]5(C)[C@@]4(C)CC[C@]23C)[C@@H](O)[C@@H](O)[C@@H]1O
Activity [3]: 47%
IC50 [8]: 39.6 µM
fold change (FC) [1]: 1.53

CC1(C)[C@H]2CC[C@@]3(C)[C@@H](C(=O)C=C4[C@@H]5C[C@]6(C)C[C@@H](COC6=O)[C@@]5(C)CC[C@@]43C)[C@]2(C)CC[C@H]1O[C@@H]1O[C@H](C(=O)O)[C@@H](O)[C@H](O)[C@H]1O[C@@H]1O[C@H](C(=O)O)[C@@H](O)[C@H](O)[C@H]1O
Activity [3]: 47%
IC50 [8]: 39.6 µM

COc1cc2c(c(OC)c1CC=C(C)C)C=C(c1ccc(O)cc1O)CO2
inhibition [9]: inactive

C[C@@]1(C(=O)O)CC[C@@]2(C)CC[C@@]3(C)C(=CC(=O)[C@H]4[C@]5(C)CC[C@@H](O[C@H]6O[C@@H](C(=O)O)[C@H](O)[C@@H](O)[C@@H]6O[C@H]6O[C@@H](C(=O)O)[C@@H](O)[C@@H](O)[C@@H]6O)[C@@](C)(CO)[C@H]5CC[C@@]43C)[C@@H]2C1
Activity [3]: 47%
IC50 [8]: 39.6 µM

COc1c(CC=C(C)C)c(O)cc2oc(=O)c3c4ccc(O)cc4oc3c12
fold change (FC) [1]: 0.88

Reference: ChEMBL document CHEMBL3808312, “Bioactive Constituents of Glycyrrhiza uralensis (Licorice): Discovery of the Effective Components of a Traditional Herbal Medicine” (J Nat Prod, 2016)
